# PfM18AAP inh: PfM18AAP enzyme inhibition; recombinant PfM18AAP, H-Glu-NHMec fluorogenic cleavage; inhibition, % at 7.35 µM; hit rate 1.2% among 290,000;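 active = inhibition above the campaign mean inhibition over all tested compounds plus 3 SD, cut at about 28% in these data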
# TNF death inh: inhibitors of TNF-alpha induced necroptosis in Jurkat FADD-/- cells | hit rate 0.068% among 220,000 | activation (protection from cell death), % at 10 µM | Jurkat FADD-/- TNF necroptosis rescue, ATP luminescence, 24 h; 0 = TNF only, 100 = no-TNF cells;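 active = activation, meaning protection from cell death, of at least 50% relative to plate controls; inactive = activation below 50%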;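 also: necroptosis triggered by 40 ng/mL TNF-alpha added together with compound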
# RBBP9 inhibitor: blocks human serine hydrolase RBBP9. O75884. recombinant RBBP9, FP-Rh probe fluorescence polarization. inhibition, % at 7.94 µM. hit rate 0.2% among 220,000. AID 1515;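 active = inhibition above the campaign mean of all tested compounds plus 3 SD, cut at about 14% in these data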
#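 System: RBBP9 protein / Buffer or medium: Tris/NaCl buffer pH 8.0 with 0.1% Pluronic / Probe or stimulus: Serine-hydrolase probe FP-Rh, 375 nM pre-mixing / Dosing: 7.94 µM single dose, 0.794% DMSO / Times: enzyme-compound preincubation 30 min, then probe labeling 45 min, 25 °C / Technique: fluorescence polarization (mP), excitation 525 nm, emission 598 nm / Replication: singlicate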
# Wee1 stabilizer: blocks degradation of human Wee1 kinase | HeLa Luc-Wee1K328M stability, luciferase luminescence; 100% = proteasome inhibitor MG132 effect | reporter increase, % at 5 µM | hit rate 1.2% among 220,000;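 active = activation above the mean of all tested compounds plus 3 SD, set per screening run, cut at about 8.8% in these data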;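 also: cells exposed to compound for 20 h before luminescence read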
# zVAD death inh: L929 zVAD cell death inhibition; L929 zVAD necroptosis rescue, ATP luminescence, 24 h; with zVAD 60 µM; viability rescue, % at 10 µM; hit rate 0.38% among 220,000; AID 1377;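 active = activation, scaled between plate controls, above about 75%, limit read from the data; inactive = activation under that limit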
# p97 ATPase inh: human p97 ATPase inhibition; P55072; recombinant p97 ATPase, Kinase-Glo ATP luminescence, 3 h; inhibition, % at 8 µM; hit rate 0.42% among 220,000; AID 1481; in the data active = inhibition above about 15%
# Target sequence (P55072 whole entry, looked up): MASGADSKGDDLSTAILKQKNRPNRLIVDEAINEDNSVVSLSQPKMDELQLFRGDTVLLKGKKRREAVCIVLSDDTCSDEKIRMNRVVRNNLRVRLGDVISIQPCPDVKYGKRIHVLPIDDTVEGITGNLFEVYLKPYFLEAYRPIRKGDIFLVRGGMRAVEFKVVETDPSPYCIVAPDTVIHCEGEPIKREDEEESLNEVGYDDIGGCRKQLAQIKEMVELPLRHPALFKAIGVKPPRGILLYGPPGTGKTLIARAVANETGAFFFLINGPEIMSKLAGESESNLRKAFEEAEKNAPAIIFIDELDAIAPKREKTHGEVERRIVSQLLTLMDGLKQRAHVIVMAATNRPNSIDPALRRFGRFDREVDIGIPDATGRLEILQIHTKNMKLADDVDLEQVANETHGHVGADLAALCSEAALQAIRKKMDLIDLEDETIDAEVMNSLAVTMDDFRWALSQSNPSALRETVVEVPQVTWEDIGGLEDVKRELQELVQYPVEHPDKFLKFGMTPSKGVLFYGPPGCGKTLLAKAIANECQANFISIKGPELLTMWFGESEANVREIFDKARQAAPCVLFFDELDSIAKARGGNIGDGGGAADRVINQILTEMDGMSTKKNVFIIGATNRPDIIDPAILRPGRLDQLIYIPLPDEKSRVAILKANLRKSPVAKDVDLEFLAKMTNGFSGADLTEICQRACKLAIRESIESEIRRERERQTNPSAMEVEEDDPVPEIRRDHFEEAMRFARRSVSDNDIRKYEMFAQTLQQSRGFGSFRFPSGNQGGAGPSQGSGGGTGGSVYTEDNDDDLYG
# Numbers stand for hits; 0 = inactive; - = no result given; ! = repeats disagree. An excerpt weighted towards active compounds, which were near 2.7% of everything screened.
SMILES,PfM18AAP inh,TNF death inh,RBBP9 inhibitor,Wee1 stabilizer,zVAD death inh,p97 ATPase inh
CC(C)[C@@H]1NC(=O)c2cc([N+](=O)[O-])cc(I)c2NCC[C@@H](C(N)=O)NC(=O)[C@H](CO)NC1=O,0,0,0,0,0,18
O=C1NCC2=C1C(c1ccc(Br)cc1)Nc1ccccc1N2 (centres undefined),0,0,0,9.6,0,0
CNC1(c2nnnn2-c2ccccc2C)CCOC(C)(C)C1 (centres undefined),0,0,0,0,0,0
Cc1cc(C)c(C)c(S(=O)(=O)NCc2ccc(C(=O)NCC3CCCO3)cc2)c1C (centres undefined),0,-,-,-,-,-
CC(=O)NS(=O)(=O)c1ccc(NC(=O)COc2ccc(C(=O)c3ccccc3)cc2)cc1,0,0,0,10,0,0
CCC(=O)NNc1nc2c(F)cccc2s1,31,0,0,0,0,0
O=C(c1ccc(Cl)cc1)c1ccc(OCC(=O)N2CCOCC2)cc1,0,0,0,9.6,0,0
CCOC(=O)c1cc(C#N)c(Nc2ccc(C)cc2)nc1C(F)(F)F,0,0,0,0,0,0
CC(=O)N1c2ccc(S(=O)(=O)N3CCCC3)cc2CC1C(=O)NCc1ccccc1F (centres undefined),0,-,-,-,-,-
Cc1cc(C)cc(NC(=O)COC(=O)CN=C2NS(=O)(=O)c3ccccc32)c1,0,0,0,0,0,0
COc1cc(C(=O)NCc2nnc(SCC(=O)Nc3cc(C)on3)o2)cc(OC)c1OC,0,0,0,0,0,0
Nc1nc(NCCCN2CCOCC2)nc(Nc2ccccc2F)c1[N+](=O)[O-],0,0,0,0,0,0
COc1ccc(C(=S)Nc2ccc(N(C)C)cc2)cc1,0,0,0,0,0,0
Cc1nnc(SCC(=O)c2ccc(Cl)cc2)n(N)c1=O,0,0,18,0,0,0
Cc1sc2ncnc(N3CCN(Cc4ccccc4)CC3)c2c1-c1ccccc1,0,-,-,-,-,-
Cc1ccc(-c2nnc(N)s2)cc1,0,0,0,0,-,0
Cn1c(=O)c2c(nc(Sc3ncnn3CC(=O)NC(C)(C)C)n2C)n(C)c1=O,0,0,0,10,0,0
c1cc2c(cc1C1=NNC(=NC3CC3)SC1)OCCO2,30.8,0,0,0,0,0
O=C1CSC(=S)N1/N=C/c1cc(Br)ccc1O,35,-,-,-,-,-
Cc1nnc(NC(=O)CSc2nnc3ncccn23)s1,0,-,-,-,-,-
Cc1ccc(S(=O)(=O)N/N=C\c2ccc3c(c2)OCO3)cc1C,0,-,-,-,-,-
COc1ccc(NC(=O)NNC(=O)c2cc(C3CC3)nc3ccccc23)c(OC)c1,0,-,-,-,-,-
CCn1c(CSc2nc3ccccc3[nH]2)nc2cc(C(=O)O)ccc21,0,0,0,0,0,0
Cn1cccc1/C=C1\SC(=S)N(NC(=O)c2ccccc2)C1=O,0,0,0,9.0,0,0
CCc1ccc(/C=N/NC(=O)c2cc(C3CC3)nc3ccccc23)s1,0,0,0,11,0,0
SMILES,PfM18AAP inh,TNF death inh,RBBP9 inhibitor,Wee1 stabilizer,zVAD death inh,p97 ATPase inh
Cc1cc(NC(=O)CCN2CCC(C)CC2)ccc1Br,0,-,-,-,-,-
CC1OC(OCC2OC(Oc3c(-c4ccc(O)cc4)oc4cc(O)cc(O)c4c3=O)C(O)C(O)C2O)C(O)C(O)C1O (centres undefined),0,0,0,0,0,0
O=C(Nc1ccccc1O)c1csc2c1CCCC2,0,0,0,9.4,0,0
CC(=O)N(CC1CCCO1)c1nnc(-c2ccccn2)s1 (centres undefined),0,65,0,0,0,0
O=C(CCC(=O)c1ccc(Br)cc1)Nc1cccc(C(F)(F)F)c1,0,0,0,0,91,0
COCCNC(=O)CN(c1cc(C(F)(F)F)ccc1Cl)S(C)(=O)=O,0,0,0,10,0,0
COc1ccc(C(O)P(=O)(OCCC(C)C)c2ccc(N(C)C)cc2)cc1 (centres undefined),0,-,-,-,-,-
Cc1cc(C(=O)NNC(=O)c2ccc(S(=O)(=O)N(C)C)cc2)c(C)o1,0,0,0,9.5,0,0
CCC(C)c1ccc(O)c(NC(=O)c2cncc(Br)c2)c1 (centres undefined),0,78,0,0,0,0
COc1cc(OC)cc(C(=O)Nc2ccc(NC(=O)c3ccco3)c(Cl)c2)c1,0,0,0,9.7,0,0
Cc1cc(C)cc(OCC(=O)NNC(=O)CN2C(=O)c3ccccc3C2=O)c1,0,0,0,0,0,0
COc1ccc(/C=C/C(=O)c2ccc(NC(=O)c3cccs3)cc2)cc1OC,0,0,0,9.2,0,0
CCN1CCN(Cc2ccc(NC(=O)Nc3ccc(OC)cc3)cc2)CC1,0,0,0,0,77,0
O=C(CNC(=O)c1ccc(Br)o1)NCc1ccccc1Cl,0,-,-,-,-,-
CCN(CC)Cc1cc(O)c(CN(CC)CC)cc1O,29,0,0,0,0,0
Cc1cccc2c(C(=O)Nn3cnnc3)cc(-c3ccccc3Cl)nc12,45,0,0,0,0,0
CC(C)CC(NC(N)=O)C(=O)NCCc1ccc(Cl)cc1 (centres undefined),0,0,0,10.6,0,0
CCCC(C(=O)O)n1c(O)c(C=C2N=c3ccccc3=N2)sc1=S (centres undefined),30,0,0,0,0,0
NS(=O)(=O)c1ccc(CCNC(=O)c2ccc(-c3ccccc3)cc2)cc1,0,-,-,-,-,-
O=C(O)c1cnc(-c2ccccc2)nc1C(F)(F)F,0,0,0,11,0,0
O=C(NC(=S)Nc1cc(C(F)(F)F)ccc1Cl)c1ccccc1,0,0,0,0,0,0
CC(=O)Nc1cccc(C(=O)OC(C(=O)c2ccc(C)c(C)c2)c2ccccc2)c1 (centres undefined),0,0,0,0,83,0
Cc1ccc(S(=O)(=O)N/N=C\c2ccc3c(c2)OCO3)cc1,0,0,0,0,0,16
CC1CCN(C2CCN(S(=O)(=O)c3ccc(C(F)(F)F)cc3)CC2)CC1,0,-,-,-,-,-
O=C(Cc1noc2ccccc12)NNC(=S)Nc1ccccc1,30,0,0,0,0,0
Clc1ccc(CN=C2Nc3ccccc3CS2)cc1,0,0,0,8.8,0,0
Cc1ccc(-c2nc3c(c(SCC(=O)N4CCOCC4)n2)COC(C)(C)C3)cc1,0,-,-,-,-,-
O=C(NCC1CCCO1)c1cc2ccccc2o1 (centres undefined),0,-,-,-,-,-
CN(CCOc1ccccc1)C(=O)C1CCC(=O)N(CCc2ccc(Cl)cc2)C1 (centres undefined),0,-,-,-,-,-
O=C1NC(=S)S/C1=C/c1ccc(N2CCOCC2)o1,0,0,0,0,0,0
